Assay results: ChEMBL document CHEMBL1141876, “Quinols as novel therapeutic agents. 2.(1) 4-(1-Arylsulfonylindol-2-yl)-4-hydroxycyclohexa-2,5-dien-1-ones and related agents as potent and selective antitumor agents” (2005)

What was measured:
Format in all cases: functional
[1] = tested on: Panel NCI-60 (60 carcinoma cell lines); test: Mean in vitro GI50 value against 60 human cancer cell line was determined
HCT-116 = test: Mean in vitro LC50 value against human HCT116 cell line was determined; conditions: read-out: LC50 (the source's name)
In short: (§1)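 NCI 60-cell-line screen. Cells seeded at densities suited to each line's growth and left drug-free for 24 h. Agents then added at five 10-fold dilutions, top concentration 100 μM, for 48 h. Cellular protein measured by sulforhodamine B colorimetry. LC50 read from these curves; for line 1 it is averaged across the 60 lines.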

RXF 393 = test: Mean in vitro LC50 value against human RXF 393 cell line was determined; conditions: read-out: LC50 (the source's name); in short: as §1
[2] = tested on: Panel NCI-60 (60 carcinoma cell lines); test: Mean in vitro LC50 value against 60 human cancer cell line was determined; conditions: read-out: LC50 (the source's name); in short: as §1
U-251 = test: Mean in vitro LC50 value against human U251 cell line was determined; conditions: read-out: LC50 (the source's name); in short: as §1
UO-31 = test: Mean in vitro LC50 value against human UO-31 cell line was determined; conditions: read-out: LC50 (the source's name); in short: as §1
CAKI-1 = test: Mean in vitro LC50 value against human CAKI-1 cell line was determined; conditions: read-out: LC50 (the source's name); in short: as §1
LOX IMVI = test: Mean in vitro LC50 value against human LOX IMVI cell line was determined; conditions: read-out: LC50 (the source's name); in short: as §1
ACHN = test: Mean in vitro LC50 value against human ACHN cell line was determined; conditions: read-out: LC50 (the source's name); in short: as §1
UACC-62 = test: Mean in vitro LC50 value against human UACC-62 cell line was determined; conditions: read-out: LC50 (the source's name); in short: as §1

Compound	GI50 [1] [nM]	CC50 (HCT-116) [nM]	CC50 (RXF 393) [nM]	CC50 [2] [nM]	CC50 (U-251) [nM]	CC50 (UO-31) [nM]	CC50 (CAKI-1) [nM]	CC50 (LOX IMVI) [nM]	CC50 (ACHN) [nM]	CC50 (UACC-62) [nM]
O=C1C=CC(O)(c2nc3ccccc3s2)C=C1	230	430	580	3390	–	–	–	–	–	–
CC(C)c1cc(C(C)C)c(S(=O)(=O)n2c(C3(O)C=CC(=O)C=C3)cc3ccccc32)c(C(C)C)c1	430	550	780	11200	–	–	–	–	–	–
O=C1C=CC(O)(c2cc3ccccc3[nH]2)C=C1	1380	5130	3390	24000	–	–	–	–	–	–
O=C1C=CC(O)(c2cc3ccccc3n2S(=O)(=O)c2ccc3ccccc3c2)C=C1	190	370	–	5620	510	–	–	–	–	–
O=C1C=CC(O)(c2cc3ccccc3n2S(=O)(=O)c2ccc(F)cc2)C=C1	230	360	–	7760	–	630	–	–	–	–
O=C1C=CC(O)(c2cc3ccccc3n2S(=O)(=O)c2ccccc2)C=C1	39	–	–	2950	–	–	53	–	–	–
Cc1ccc(S(=O)(=O)n2c(C3(O)C=CC(=O)C=C3)cc3ccccc32)cc1	110	48	–	7240	–	–	–	230	–	–
COc1ccc2c(c1)cc(C1(O)C=CC(=O)C=C1)n2S(=O)(=O)c1ccccc1	130	–	–	6170	–	–	–	470	450	–
O=C1C=CC(O)(c2nc3ccccc3[nH]2)C=C1	870	1860	–	13200	–	–	–	–	–	1410
COc1ccc(S(=O)(=O)n2c(C3(O)C=CC(=O)C=C3)cc3ccccc32)cc1	160	110	–	6310	–	–	–	380	–	–
O=C1C=CC(O)(c2cc3ccccc3n2S(=O)(=O)c2ccccc2)c2ccccc21 (stereo not given)	450	790	–	7760	–	–	–	780	–	–
O=C1C=CC(O)(c2cc3ccc(F)cc3n2S(=O)(=O)c2ccccc2)C=C1	16	< 10	–	2240	–	–	–	–	20	–
Cc1ccc(S(=O)(=O)n2c(C3(O)C=CC(=O)c4ccccc43)cc3ccccc32)cc1 (stereo not given)	390	450	–	5620	–	–	–	720	–	–
O=C1C=CC(O)(c2cc3cc(F)ccc3n2S(=O)(=O)c2ccccc2)C=C1	66	50	–	3230	–	–	–	63	–	–
